Data set [1] in a line: Binding affinity to KRAS G12V/S39C-BIT mutant (unknown origin) assessed as dissociation constant by HSQC NMR spectroscopy analysis. Further details: species or system Homo sapiens.
In data set [2] the target is GTPase KRas (Homo sapiens, UniProt P01116, G12V). As to the kind of experiment: Binding affinity to KRAS G12V mutant (unknown origin) assessed as dissociation constant by HSQC NMR spectroscopy analysis. The gist of the method:
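KD was fitted from chemical shift perturbations and reported as mean ± SD. Reported as <10 μM when shifts were near saturation at the first point, >2000 μM when dose-responsive but unfittable, and >10,000 μM when there were no shifts at 500 μM.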

For a further data set, the target named is SOS1-KRAS (Homo sapiens, UniProt P01116, G12C).
The subject of data set [3] is GTPase KRas (Homo sapiens), P01116 [G12C].
The target in data set [4] is GTPase KRas (Homo sapiens, UniProt P01116, G12C).
In data set [5] the target is GTPase KRas (Homo sapiens, UniProt P01116, G12D). As to the kind of experiment: Binding affinity to KRAS G12D mutant (unknown origin) assessed as dissociation constant by HSQC NMR spectroscopy analysis.
Data set [6] deals with NCI-H358. As to the kind of experiment: Antitumor activity against human NCI-H358 cells xenografted in NOG mouse model assessed as induction of apoptosis at 40 mg/kg, ip administered for 3 days and measured at 6 hrs post last dose. It is filed as functional, organism-based. The conditions noted are these: time 3.0 day. The gist of the method: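 Female NOG mice, 7–8 weeks old, bearing subcutaneous NCI-H358 tumors (5 million cells in Matrigel, right flank), randomized at mean 180 mm3, n = 5 per group and time point. […] Tumors frozen 6 h after last dose; cleaved caspase 3 measured in tumor lysates.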
A general note: A xenograft is tissue or cells of one species grown in another, often human tumour cells in immunodeficient mice.

The subject of data set [7] is NCI-H358. As to the kind of experiment: Antiproliferative activity against human NCI-H358 cells harboring KRAS G12C mutant incubated for 3 days by celltiter glo luminescent assay. In kind it is functional, cell-based. The note with it: NCI-H358, 72 h.
Data set [8] is described as follows: Toxicity in NOG mouse assessed as change in body weight at 40 to 80 mg/kg, ip. The conditions noted are these: in vivo, dose 40-80 mg/kg. In kind it is organism-based. The method in brief:
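Female NOG mice with subcutaneous NCI-H358 xenografts, randomized at mean 160 mm3 into groups of n = 8. Dosed ip 40 mg/kg once weekly or 40 mg/kg on 2 consecutive days weekly, in 25% HP-γ-CD at 10 mL/kg, with a vehicle control group. Body weight recorded daily.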

The nature of another data set: cells. The note with it: Homo sapiens, GP2d, 120 h.
The subject of another data set is LS-513. Briefly: cells. The note with it: Homo sapiens, LS-513, 120 h.
Data set [9] concerns NCI-H358. As to the kind of experiment: Antiproliferative activity against human NCI-H358. It is filed as functional, cell-based.

pEC50, pIC50, pKd, pKi: −log10 of the molar value. Calls of active or inactive are those of the source. No cut-off for these calls is given here.

One may read the pKd as the Kd on a negative log10 scale, so that one unit is a factor of ten. Usually pIC50 stands for the IC50 on a negative log10 scale, so that one unit is a factor of ten. Low readings indicate a high IC50, high ones a low IC50. As a reminder, the pKi is −log10 of the Ki, conventionally taken in molar units. Low values mean a large Ki, high ones a small Ki. Broadly, the pEC50 is −log10 of the EC50, conventionally taken in molar units. Higher therefore signals a small EC50.

Sequence of GTPase KRas (Homo sapiens, UniProt P01116, G12C) (P01116 whole entry G12C): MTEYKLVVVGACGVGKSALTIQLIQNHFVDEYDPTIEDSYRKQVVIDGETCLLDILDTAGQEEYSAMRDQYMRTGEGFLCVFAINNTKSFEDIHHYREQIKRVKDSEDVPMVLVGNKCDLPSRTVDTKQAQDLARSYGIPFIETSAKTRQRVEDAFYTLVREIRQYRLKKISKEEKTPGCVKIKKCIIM
Sequence of SOS1-KRAS (P01116 whole entry G12C, looked up): as the sequence (P01116 whole entry G12C) above
Sequence of GTPase KRas (Homo sapiens), P01116 [G12C] (P01116 whole entry G12C): as above
Sequence of GTPase KRas (Homo sapiens, UniProt P01116, G12V) (P01116 whole entry G12V): as the sequence (P01116 whole entry G12C) above, with C12V counted along it
Sequence of GTPase KRas (Homo sapiens, UniProt P01116, G12D) (P01116 whole entry G12D): as the sequence (P01116 whole entry G12C) above, with C12D counted along it

On to `CC1(C)CCCc2sc(N)c(C#N)c21`, for which the negative logarithm of the Kd (pKd) is greater than 5.00 in [1] and 4.82 on GTPase KRas [2]. `N#Cc1c(N)sc2ccccc12`: the pKd in data set [1] is 3.53. Still for that read-out and setting: in the case of `Oc1cccc(F)c1-c1ncccc1F` it was less than 2.00. Still for that read-out and setting: in the case of `N#Cc1c(N)sc2c1CCCC2` it was 3.94; in that of `COC(=O)c1c(N)sc2c1CCCC2`, less than 2.00; in that of `CCc1c(C)sc(N)c1C#N`, 3.84. Consider `CC1(C(=O)O)CCCc2sc(N)c(C#N)c21` (stereo not given), for which the pKd on GTPase KRas [2] was 2.94.

Compound `C=CC(=O)Nc1ccc(-c2noc([C@@]3(C)CCCc4sc(N)c(C#N)c43)n2)cc1` showed a pIC50 on SOS1-KRAS of less than 5.00. The same compound yielded a Kinact in data set [3] of 0.7 h⁻¹. The compound also gave a pKi on GTPase KRas [4] of 4.62. In the case of `C[C@]1(c2nc(-c3ccc(N)cc3)no2)CCCc2sc(N)c(C#N)c21`, the pKd is greater than 5.00 at GTPase KRas [2] and less than 2.70 on GTPase KRas [5].

For `Nc1nc2c(C(F)(F)F)cccc2s1`, the negative logarithm of the Kd (pKd) in data set [1] was 2.91. In the case of `C=CC(=O)N1CCN(c2cc(-c3noc([C@@]4(C)CCCc5sc(N)c(C#N)c54)n3)nc(N3CCN(C)C[C@@H]3C)c2)CC1`, the result in the data set with NCI-H358 [6] was Active. The pEC50 is 7.59 in the data set with NCI-H358 [7], less than 5.40 in the data set “cells” and less than 5.40 in the data set on LS-513. Also, the Activity entry in data set [8] is reported as “Toxic”.

For `N#Cc1c(N)sc2c1CCC2`, the pKd in data set [1] was 3.71. Still for that read-out and setting: in the case of `CN(C)c1cccc2cccc(Cl)c12` it was less than 2.00; in that of `N#Cc1csc2c1CCCC2`, less than 2.70. For the compound `C=CC(=O)N1CCN(c2cccc(-c3noc([C@@]4(C)CCCc5sc(N)c(C#N)c54)n3)c2)CC1`, on SOS1-KRAS, the pIC50 was 5.48. The same compound showed a Kinact in data set [3] of 0.3 h⁻¹. The same compound showed a pKi at GTPase KRas [4] of 5.12. In the case of `CNC(=O)C1(C)CCCc2sc(N)c(C#N)c21` (stereo not given), on GTPase KRas [2], the pKd is less than 2.70. On to `CC1CCCc2sc(N)c(C#N)c21` (stereo not given), for which the pKd in data set [1] was 4.68. With `N#Cc1c(N)sc2c1C(C(=O)Nc1ccccc1)CCC2` (stereo not given), the negative-log Kd (pKd) at GTPase KRas [2] is 2.90. Regarding `C=CC(=O)N1CCN(c2nc(=O)n(-c3c(C)ccnc3C(C)C)c3nc(-c4c(O)cccc4F)c(F)cc23)[C@@H](C)C1` [SOTORASIB], the negative logarithm of the EC50 (pEC50) was 8.22 with NCI-H358 [9] and 8.19 with NCI-H358 [7]. Turning to `Cc1noc(C2(C)CCCc3sc(N)c(C#N)c32)n1` (stereo not given), at GTPase KRas [2], the pKd was 4.70. `N#Cc1ccsc1N`: in [1], the pKd is less than 2.00. `N#Cc1c(N)sc2c1CCCCC2`: in [1], the negative logarithm of the Kd (pKd) is 3.79. As for `C[C@]1(c2nc(-c3cccc(N)c3)no2)CCCc2sc(N)c(C#N)c21`, the pKd is greater than 5.00 on GTPase KRas [2] and less than 2.70 on GTPase KRas [5]. In turn, `C=CC(=O)Nc1cccc(-c2noc([C@@]3(C)CCCc4sc(N)c(C#N)c43)n2)c1` showed a pIC50 on SOS1-KRAS of less than 5.00. Besides, the Kinact in [3] was 1.1 h⁻¹. The compound further showed a pKi at GTPase KRas [4] of 5.07. Consider `Nc1nc2c(s1)CCCC2`, for which the pKd in data set [1] was 3.15. In the case of `CC1(C(=O)Nc2ccccc2)CCCc2sc(N)c(C#N)c21` (stereo not given), on GTPase KRas [2], the pKd is 2.93.

Values taken from ChEMBL document CHEMBL5214993, “Fragment Optimization of Reversible Binding to the Switch II Pocket on KRAS Leads to a Potent, In Vivo Active KRASG12C Inhibitor” (J Med Chem, 2022).
